Measured values as given in ChEMBL document CHEMBL1134773, “Design and synthesis of potent and selective alpha(4)beta(7) integrin antagonists” (J Med Chem, 2001).

target: T1, Integrin alpha-4/beta-7 (Homo sapiens) (UniProt P13612+P26010); experiment: Ability to inhibit adhesion of alpha4-beta7 integrin expressing 38-beta7 lymphoma cells to chinese hamster ovary (CHO) cells stably transfected with MAdCAM-1; type: cell-based
How it was run: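 38-β7 lymphoma cells (α4β7+) labelled 30 min at 37 °C with 12 μg/mL H33342, then 8×10^5/mL in buffer with 1.0 mM Ca2+/Mg2+. Preincubated 10 min at 37 °C with peptide at 1 mg/mL final. Allowed to adhere 30 min at 37 °C to confluent MAdCAM-1-transfected CHO monolayers (seeded 24 h before). Nonadherent cells removed by inverse centrifugation. Result given as % of medium control, mean of two experiments.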

Compound | Adhesion [%]
CC(C)C[C@@H]1NC(=O)[C@@H](C)NC(=O)[C@H]2CCCN2C(=O)[C@@H](C)NC(=O)[C@H]([C@@H](C)O)NC(=O)[C@@H](CC(=O)O)NC1=O | 7
CC(C)C[C@@H]1NC(=O)[C@@H](C)NC(=O)[C@H](C)NC(=O)[C@@H](C)NC(=O)[C@H]([C@@H](C)O)NC(=O)[C@@H](CC(=O)O)NC1=O | 85
CC(C)C[C@@H]1NC(=O)[C@@H](Cc2ccccc2)NC(=O)[C@@H](Cc2ccccc2)NC(=O)[C@@H](CC(=O)O)NC(=O)[C@H]([C@@H](C)O)NC(=O)[C@@H](CC(=O)O)NC1=O | 56
CC[C@H](C)[C@H]1NC(=O)[C@H](C)NC(=O)[C@@H](C)NC(=O)[C@H]([C@@H](C)O)NC(=O)[C@@H](CC(=O)O)NC1=O (stereo in doubt; P1) | 100
CC[C@H](C)[C@@H]1NC(=O)[C@H](C)NC(=O)[C@@H](C)NC(=O)[C@H]([C@@H](C)O)NC(=O)[C@@H](CC(=O)O)NC1=O | 137
CC(C)C[C@@H]1NC(=O)[C@@H]2Cc3ccccc3CN2C(=O)[C@H]2CCCN2C(=O)[C@@H](CC(=O)O)NC(=O)[C@H]([C@@H](C)O)NC(=O)[C@@H](CC(=O)O)NC1=O | 9
C[C@H]1NC(=O)[C@H]2CCCN2C(=O)[C@@H](C)NC(=O)[C@H]([C@@H](C)O)NC(=O)[C@@H](CC(=O)O)NC(=O)CNC1=O | 105
CC(C)C[C@@H]1NC(=O)[C@@H](CC(=O)O)NC(=O)[C@@H](Cc2ccccc2)NC(=O)[C@@H](C)NC(=O)[C@H]([C@@H](C)O)NC(=O)[C@@H](CC(=O)O)NC1=O | 86
CC(C)C[C@@H]1NC(=O)[C@@H](C)NC(=O)[C@H]2CCCN2C(=O)[C@@H](CC(=O)O)NC(=O)[C@H]([C@@H](C)O)NC(=O)[C@@H](CC(=O)O)NC1=O | 47
CC(C)C[C@@H]1NC(=O)[C@H]2CCCN2C(=O)[C@H](C)NC(=O)[C@@H](C)NC(=O)[C@H]([C@@H](C)O)NC(=O)[C@@H](CC(=O)O)NC1=O | 30
CC(C)[C@@H]1NC(=O)[C@@H](C)NC(=O)[C@H]2CCCN2C(=O)[C@@H](C)NC(=O)[C@H]([C@@H](C)O)NC(=O)[C@@H](CC(=O)O)NC1=O | 97
CC(C)C[C@@H]1NC(=O)[C@@H](CCCN=C(N)N)NC(=O)[C@H]2CCCN2C(=O)[C@@H](C)NC(=O)[C@H]([C@@H](C)O)NC(=O)[C@@H](CC(=O)O)NC1=O | 26
CC(C)C[C@@H]1NC(=O)[C@@H](CC(=O)O)NC(=O)[C@H]2CCCN2C(=O)[C@@H](Cc2ccc(O)cc2)NC(=O)[C@H]([C@@H](C)O)NC(=O)[C@@H](CC(=O)O)NC1=O | 76
CC(C)C[C@@H]1NC(=O)[C@@H](CC(=O)O)NC(=O)[C@H]2CCCN2C(=O)[C@@H](C)NC(=O)[C@H]([C@@H](C)O)NC(=O)[C@@H](CC(=O)O)NC1=O | 115
CC(C)C[C@@H]1NC(=O)[C@@H](C)NC(=O)[C@H]2CCCN2C(=O)[C@@H](CC(=O)O)NC(=O)[C@H](C(C)C)NC(=O)[C@@H](CC(=O)O)NC1=O | 40
CC(C)C[C@@H]1NC(=O)[C@@H]([C@@H](C)O)NC(=O)[C@H]2CCCN2C(=O)[C@@H](C)NC(=O)[C@H]([C@@H](C)O)NC(=O)[C@@H](CC(=O)O)NC1=O | 49
CC(C)C[C@@H]1NC(=O)[C@@H](CC(=O)O)NC(=O)[C@H]2CCCN2C(=O)[C@@H](Cc2c[nH]c3ccccc23)NC(=O)[C@H]([C@@H](C)O)NC(=O)[C@@H](CC(=O)O)NC1=O | 87
CC[C@H](C)[C@@H]1NC(=O)[C@@H](C)NC(=O)[C@H]2CCCN2C(=O)[C@@H](C)NC(=O)[C@H]([C@@H](C)O)NC(=O)[C@@H](CC(=O)O)NC1=O | 64
CC(C)C[C@@H]1NC(=O)[C@@H](C)NC(=O)[C@H](C)NC(=O)[C@H]2CCCN2C(=O)[C@H]([C@@H](C)O)NC(=O)[C@@H](CC(=O)O)NC1=O | 111
C[C@H]1NC(=O)[C@H]2CCCN2C(=O)[C@@H](CC(=O)O)NC(=O)[C@H]([C@@H](C)O)NC(=O)[C@@H](CC(=O)O)NC(=O)[C@@H](c2ccccc2)NC1=O | 114

Compound | Adhesion [%]
CC(C)C[C@@H]1NC(=O)[C@@H](Cc2ccc(O)cc2)NC(=O)[C@H]2CCCN2C(=O)[C@@H](CCCCN)NC(=O)[C@H]([C@@H](C)O)NC(=O)[C@@H](CC(=O)O)NC1=O | 81
CC(C)C[C@@H]1NC(=O)[C@H](C)NC(=O)[C@@H](C)NC(=O)[C@@H]([C@@H](C)O)NC(=O)[C@@H](CC(=O)O)NC1=O | 85
CC(C)C[C@@H]1NC(=O)[C@@H](C)NC(=O)[C@H]2CCCN2C(=O)[C@@H](C)NC(=O)CNC(=O)[C@@H](CC(=O)O)NC1=O | 91
CC(C)C[C@@H]1NC(=O)[C@H](C)NC(=O)[C@H]2CCCN2C(=O)[C@H]([C@@H](C)O)NC(=O)[C@@H](CC(=O)O)NC1=O | 89
CC(C)C[C@@H]1NC(=O)[C@@H](Cc2ccccc2)NC(=O)[C@H]2CCCN2C(=O)[C@@H](CCCCN)NC(=O)[C@H]([C@@H](C)O)NC(=O)[C@@H](CC(=O)O)NC1=O | 85
CC(C)C[C@@H]1NC(=O)[C@@H](C)NC(=O)[C@H]2CCCN2C(=O)[C@@H](C)NC(=O)[C@H](C(C)C)NC(=O)[C@@H](CC(=O)O)NC1=O | 50
CC(C)C[C@@H]1NC(=O)[C@@H](C)NC(=O)[C@H]2CCCN2C(=O)[C@@H](C)NC(=O)[C@H](CO)NC(=O)[C@@H](CC(=O)O)NC1=O | 90
CC(C)C[C@@H]1NC(=O)[C@@H](C)NC(=O)[C@@H](Cc2ccccc2)NC(=O)[C@@H](CC(=O)O)NC(=O)[C@H]([C@@H](C)O)NC(=O)[C@@H](CC(=O)O)NC1=O | 63
CC(C)C[C@@H]1NC(=O)[C@@H](CC(=O)O)NC(=O)[C@H]2CCCN2C(=O)[C@@H](CCCCN)NC(=O)[C@H]([C@@H](C)O)NC(=O)[C@@H](CC(=O)O)NC1=O | 102
CC[C@H](C)[C@H]1NC(=O)[C@H](C)NC(=O)[C@@H](C)NC(=O)[C@H]([C@@H](C)O)NC(=O)[C@@H](CC(=O)O)NC1=O (stereo in doubt; P6) | 63
CC(C)C[C@@H]1NC(=O)[C@@H](CCC(=O)O)NC(=O)[C@H]2CCCN2C(=O)[C@@H](C)NC(=O)[C@H]([C@@H](C)O)NC(=O)[C@@H](CC(=O)O)NC1=O | 65
NC(=O)C[C@@H]1NC(=O)CNC(=O)[C@@H](Cc2ccccc2)NC(=O)[C@@H](Cc2c[nH]cn2)NC(=O)[C@@H](CCC(=O)O)NC1=O | 100
CC(C)C[C@@H]1NC(=O)C(C2CCCCC2)NC(=O)[C@H]2CCCN2C(=O)[C@@H](CC(=O)O)NC(=O)[C@H]([C@@H](C)O)NC(=O)[C@@H](CC(=O)O)NC1=O (stereo partly specified) | 58
CC(C)C[C@@H]1NC(=O)[C@H]2CCCN2C(=O)[C@@H](C)NC(=O)[C@H]([C@@H](C)O)NC(=O)[C@@H](CC(=O)O)NC1=O | 74
CC(C)C[C@@H]1NC(=O)[C@@H](CC(=O)O)NC(=O)[C@@H](CC(=O)O)NC(=O)[C@@H](C)NC(=O)[C@H]([C@@H](C)O)NC(=O)[C@@H](CC(=O)O)NC1=O | 99
CSCC[C@H]1NC(=O)[C@H]([C@@H](C)O)NC(=O)[C@@H](CC(=O)O)NC(=O)[C@H](CC(C)C)NC(=O)[C@@H](CC(=O)O)NC(=O)[C@H]2CCCN2C1=O | 83
CC(C)C[C@@H]1NC(=O)[C@@H](CC(=O)O)NC(=O)[C@H]2CCCN2C(=O)[C@@H](Cc2ccccc2)NC(=O)[C@H]([C@@H](C)O)NC(=O)[C@@H](CC(=O)O)NC1=O | 100
C[C@H]1NC(=O)[C@H]2CCCN2C(=O)[C@@H](CC(=O)O)NC(=O)[C@H]([C@@H](C)O)NC(=O)[C@@H](CC(=O)O)NC(=O)[C@H](Cc2ccccc2)NC1=O | 102
CC(C)C[C@@H]1NC(=O)[C@@H](Cc2ccc(C(=O)c3ccccc3)cc2)NC(=O)[C@H]2CCCN2C(=O)[C@@H](CC(=O)O)NC(=O)[C@H]([C@@H](C)O)NC(=O)[C@@H](CC(=O)O)NC1=O | 10
C[C@H]1NC(=O)[C@H]2CCCN2C(=O)[C@@H](CC(=O)O)NC(=O)[C@H]([C@@H](C)O)NC(=O)[C@@H](CC(=O)O)NC(=O)[C@H](c2ccccc2)NC1=O | 98

target: T1, Integrin alpha-4/beta-7 (Homo sapiens); experiment: Inhibition of alpha4-beta7 lymphoma cell binding to CHO-VCAM-1 cells.; type: cell-based

Compound | Adhesion [%]
NC(=O)C[C@@H]1NC(=O)CNC(=O)[C@@H](Cc2ccccc2)NC(=O)[C@@H](Cc2c[nH]cn2)NC(=O)[C@@H](CCC(=O)O)NC1=O | 93
